The nature of assay [1]: hit retest on RPL19A-GFP reporter strain – cell-based, S. cerevisiae, flow cytometry, cherry picks, mother/daughter gates, confirmation (AID 2270;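 active means GFP response below 50% of the DMSO control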). Particulars: 3 h, at 10 µM, stronger effect = lower value, 100 = same GFP as DMSO wells. (In general: In flow cytometry, cells or beads pass a laser one at a time.)
A short description of assay [2]: yeast TOR pathway reporter LAP4-GFP change – cell-based, cherry picks, flow cytometry, mother/daughter gates, confirmation (AID 2271;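 active means GFP response above 150% of the DMSO control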;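 further: ratio of sample to DMSO plate mean so 100% equals DMSO level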). Particulars: S. cerevisiae LAP4-GFP strain, 3 h, at 10 µM, stronger effect = higher value, 100 means same as DMSO control. In short, it runs like this:
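System: Alexa 633-stained baker's yeast GFP-fusion strain; quantity: 0.2 OD600 cells; timing: compound exposure 3 h at 30 °C, end-over-end rotation; detection: HT flow cytometry, GFP fluorescence channel; measure: per-gate (all, mother, daughter) GFP response vs DMSO; control set: DMSO-only negative wells, rapamycin 400 ng/mL positive wells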

The nature of assay [3]: TOR pathway reporter MEP2-GFP, retest of hits – S. cerevisiae, flow cytometry GFP, cherry picks, confirmation (AID 2272;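 active means GFP response above 150% of the DMSO control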;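 further: ratio of well signal to plate DMSO mean so 100% equals DMSO level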). Conditions: S. cerevisiae MEP2-GFP strain, 3 h, at 10 µM, stronger effect = higher value.
Assay [4] can be described thus: yeast AGP1-GFP fluorescence change, single-dose – cell-based, flow cytometry, S. cerevisiae, cherry picks, confirmation (AID 2273).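 Further: median GFP channel fluorescence over the whole cell population gate.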 Conditions: S. cerevisiae AGP1-GFP strain, 3 h, at 10 µM.
Assay [5] is described as follows: TOR pathway CIT2 reporter hit retest – S. cerevisiae, GFP fusion, cherry picks, mother/daughter gates, confirmation (AID 2274). Particulars: S. cerevisiae CIT2-GFP strain, flow cytometry, 3 h, at 10 µM, stronger effect = higher value.
The mark [6] stands for this setting: measured here: daughter cell gate.
[7] abbreviates: measured here: mother cell gate.
Setting [8] is: measured here: daughter cell gate response.
The mark [9] stands for this setting: measured here: mother cell gate response.

Calls of active or inactive are those of the source.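 How the source made its calls, unless noted: active means GFP response above 150% of the DMSO level; inconclusive means fewer than 70 events counted for a yeast strain; inactive means the rest.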

With `CS(=O)(=O)N1CCc2cc(C(=O)Nc3ccc(COCC(F)(F)F)cc3)ccc21`, the GFP response vs DMSO in assay [1] is 102% (inactive); in assay [1] (setting [6]) it was 104%; in assay [1] (setting [7]), 103%; in assay [3], 100% (inactive). The GFP response relative to DMSO was 92.6% (inactive) in assay [2], 97.2% in assay [2] (setting [8]) and 93.1% in assay [2] (setting [9]). For the same compound, the GFP response, % of DMSO in assay [4] is 96.1% (inactive); in assay [5] it was 110% (inactive); in assay [5] (setting [6]) it was 108%; in assay [5] (setting [7]) it was 111%.

As for `CCn1c(=O)c(C(=O)NCCCO)c(O)c2ccccc21`, the GFP response vs DMSO in assay [1] is 102% (inactive); in assay [1] (setting [6]), 101%; in assay [1] (setting [7]) it was 102%; in assay [3] it was 114% (inactive). Also, the GFP response relative to DMSO in assay [2] is 111% (inactive); in assay [2] (setting [8]), 111%; in assay [2] (setting [9]), 112%. Besides, the GFP response, % of DMSO is 99.1% (inactive) in assay [4], 106% (inactive) in assay [5], 105% in assay [5] (setting [6]) and 107% in assay [5] (setting [7]).

In the case of `COc1cccc(N=Nc2ccc(O)c3ncccc23)c1`, the GFP response vs DMSO in assay [1] is 98.2% (inactive); in assay [1] (setting [6]), 97.4%; in assay [1] (setting [7]), 98%; in assay [3], 117% (inactive). Moreover, the GFP response relative to DMSO in assay [2] was 224% (active); in assay [2] (setting [8]), 205%; in assay [2] (setting [9]), 228%. Also, the GFP response, % of DMSO in assay [4] was 91.3% (inactive); in assay [5] it was 105% (inactive); in assay [5] (setting [6]), 106%; in assay [5] (setting [7]), 99.7%.

As for `Clc1ccc(OCCn2cnc3ccccc32)c(Cl)c1`, the GFP response vs DMSO is 87.5% (inactive) in assay [1], 82.3% in assay [1] (setting [6]), 89.4% in assay [1] (setting [7]) and 89.9% (inactive) in assay [3]. The GFP response relative to DMSO was 134% (inactive) in assay [2], 123% in assay [2] (setting [8]) and 142% in assay [2] (setting [9]). For the same compound, the GFP response, % of DMSO in assay [4] is 92.7% (inactive); in assay [5], 82.6% (inactive); in assay [5] (setting [6]), 80.7%; in assay [5] (setting [7]) it was 84.3%.

With `Nc1ccc(S(=O)(=O)c2ccccc2)nc1`, the GFP response vs DMSO is 103% (inactive) in assay [1], 104% in assay [1] (setting [6]), 104% in assay [1] (setting [7]) and 104% (inactive) in assay [3]. Further, the figures for the GFP response relative to DMSO in assay [2], in assay [2] (setting [8]) and in assay [2] (setting [9]) were 99.8% (inactive), 98.7% and 99.3%, respectively. Further, the GFP response, % of DMSO in assay [4] was 95.7% (inactive); in assay [5] it was 95.2% (inactive); in assay [5] (setting [6]) it was 94.8%; in assay [5] (setting [7]), 94.4%.

In the case of `Cc1cccc(NC(=O)c2ccccc2O)c1C`, the GFP response vs DMSO was 97.3% (inactive) in assay [1], 94.7% in assay [1] (setting [6]), 96.9% in assay [1] (setting [7]) and 99.3% (inactive) in assay [3]. Besides, the results for the GFP response relative to DMSO in assay [2], in assay [2] (setting [8]) and in assay [2] (setting [9]) were 112% (inactive), 104% and 116%, respectively. The GFP response, % of DMSO is 98.4% (inactive) in assay [4], 95.8% (inactive) in assay [5], 95.8% in assay [5] (setting [6]) and 94.9% in assay [5] (setting [7]).

For the compound `Cc1cccc2nc(-c3cccnc3)c(NCCC(C)C)n12`, the GFP response vs DMSO in assay [1] is 98.8% (inactive); in assay [1] (setting [6]), 99.8%; in assay [1] (setting [7]), 99.6%; in assay [3] it was 107% (inactive). Also, the GFP response relative to DMSO in assay [2] is 89% (inactive); in assay [2] (setting [8]), 89.5%; in assay [2] (setting [9]) it was 92.1%. In addition, the GFP response, % of DMSO is 98.5% (inactive) in assay [4], 96.5% (inactive) in assay [5], 99.7% in assay [5] (setting [6]) and 94.4% in assay [5] (setting [7]).

Regarding `Cc1ccc(-c2csc3ncn(Cc4ccc(C(=O)O)cc4)c(=O)c23)cc1C`, the GFP response vs DMSO in assay [1] is 98.8% (inactive); in assay [1] (setting [6]) it was 97.3%; in assay [1] (setting [7]), 99%; in assay [3] it was 105% (inactive). For the same compound, the GFP response relative to DMSO in assay [2] is 117% (inactive); in assay [2] (setting [8]), 114%; in assay [2] (setting [9]) it was 120%. Besides, the GFP response, % of DMSO was 116% (inactive) in assay [4], 106% (inactive) in assay [5], 105% in assay [5] (setting [6]) and 107% in assay [5] (setting [7]).

As for `Cc1ccn2c(NC3CCCCC3)c(C)nc2c1`, the GFP response vs DMSO is 99.4% (inactive) in assay [1], 100% in assay [1] (setting [6]), 99.6% in assay [1] (setting [7]) and 99% (inactive) in assay [3]. In addition, the GFP response relative to DMSO in assay [2] is 95.7% (inactive); in assay [2] (setting [8]) it was 95.9%; in assay [2] (setting [9]) it was 96.2%. In addition, the GFP response, % of DMSO in assay [4] is 99% (inactive); in assay [5], 98.8% (inactive); in assay [5] (setting [6]) it was 101%; in assay [5] (setting [7]), 96.8%.

For the compound `O=C1Nc2ccc(Br)cc2/C1=C/C(=O)c1ccc2c(c1)OCO2`, the GFP response vs DMSO was 101% (inactive) in assay [1], 99.4% in assay [1] (setting [6]), 98.9% in assay [1] (setting [7]) and 105% (inactive) in assay [3]. In addition, the GFP response relative to DMSO in assay [2] is 125% (inactive); in assay [2] (setting [8]) it was 117%; in assay [2] (setting [9]) it was 130%. The GFP response, % of DMSO in assay [4] was 94.5% (inactive); in assay [5] it was 101% (inactive); in assay [5] (setting [6]) it was 101%; in assay [5] (setting [7]), 96.1%.

Consider `O=C1CC(SCc2nc3ccccc3[nH]2)C(=O)N1c1ccc(F)cc1` (stereo not drawn), for which the GFP response vs DMSO in assay [1] was 102% (inactive); in assay [1] (setting [6]), 101%; in assay [1] (setting [7]), 100%; in assay [3] it was 110% (inactive). For the same compound, the results for the GFP response relative to DMSO in assay [2], in assay [2] (setting [8]) and in assay [2] (setting [9]) were 110% (inactive), 108% and 109%, respectively. Moreover, the GFP response, % of DMSO was 106% (inactive) in assay [4], 108% (inactive) in assay [5], 108% in assay [5] (setting [6]) and 107% in assay [5] (setting [7]).

For the compound `Cc1cc(O)c(C(=O)/C=C/c2ccccc2)c(=O)o1`, the GFP response vs DMSO is 97.6% (inactive) in assay [1], 101% in assay [1] (setting [6]), 96.1% in assay [1] (setting [7]) and 100% (inactive) in assay [3]. The values for the GFP response relative to DMSO in assay [2], in assay [2] (setting [8]) and in assay [2] (setting [9]) were 144% (inactive), 139% and 148%, respectively. The GFP response, % of DMSO was 97% (inactive) in assay [4], 96.5% (inactive) in assay [5], 99.7% in assay [5] (setting [6]) and 95.5% in assay [5] (setting [7]).

For `O=[N+]([O-])c1cc(Cl)ccc1Sc1ccccn1`, the GFP response vs DMSO in assay [1] is 104% (inactive); in assay [1] (setting [6]), 102%; in assay [1] (setting [7]), 103%; in assay [3], 112% (inactive). The GFP response relative to DMSO was 98.2% (inactive) in assay [2], 95.9% in assay [2] (setting [8]) and 98.4% in assay [2] (setting [9]). For the same compound, the GFP response, % of DMSO in assay [4] was 99% (inactive); in assay [5], 95.9% (inactive); in assay [5] (setting [6]), 95.6%; in assay [5] (setting [7]) it was 93.2%.
